One may read the MIC as the lowest concentration found to suppress growth. The term inhibition in vivo denotes the share of the control response that was lost under treatment. The LC50 is the concentration lethal to half of the exposed cells or organisms.

In brackets after ≈: the same amount, converted by molar mass. Activity calls are given as the source filed them. The calls are words filed in the database; no cut-off is given here.

The subject of series [1] is Trichophyton rubrum. Description: Antifungal activity against Trichophyton rubrum C137 by agar dilution method. The class given is functional. Put shortly:
(§1)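 Filamentous fungi (hyalohyphomycetes, dermatophytes) were grown on SDA. Spore suspensions were set to 1.0–5.0 × 10^6 spores/mL by hemocytometer count. 1 µL was inoculated onto 1 mL SDA slants holding compound at 10–100 µg/mL (two-fold DMSO dilutions, final DMSO ≤2%), then incubated at 28–30 °C. Drug-free blank and ketoconazole control included; repeated three times; MIC determined.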
(Agar dilution tests growth on a series of plates holding different concentrations.)

Series [2] has as its system Aspergillus niger. Description: Antifungal activity against Aspergillus niger ATCC 9092 by agar dilution method. In kind it is functional, organism-based. Put shortly: as §1
Series [3] has as its system Aspergillus fumigatus. Put plainly: Antifungal activity against Aspergillus fumigatus ATCC 26934 by agar dilution method. The class given is functional. Put shortly: as §1
Series [4] concerns Rhizopus. Description: Antifungal activity against Rhizopus CL35 by agar dilution method. The class given is functional. Put shortly: as §1
Series [5] has as its system Cryptococcus neoformans. Description: Antifungal activity against Cryptococcus neoformans ATCC 32264 by agar dilution method. The class given is functional. Put shortly: (§2)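 Yeasts were grown on Sabouraud dextrose agar and adjusted to 1.0–5.0 × 10^6 cell/mL (0.5 McFarland). Agar dilution used 1 mL SDA slants holding two-fold DMSO dilutions of compound at 10–100 µg/mL, with final DMSO ≤2%. 1 µL of inoculum was added per slant, then incubated at 35 °C. Drug-free blank and ketoconazole positive control included; triplicate runs; MIC read.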

The subject of series [6] is Enterobacter cloacae. Description: Antibacterial activity against Enterobacter cloacae ATCC 35030 at < 100 ug/mL by agar dilution method. In kind it is functional, organism-based. Put shortly: (§3)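 Agar dilution on 1 mL Mueller-Hinton agar slants. Compounds were serially two-fold diluted in DMSO (final DMSO ≤2%) to give 10–100 µg/mL in the medium. Bacteria were grown on MHA at 35 °C for 24 h, suspended in 0.86% saline at 1.5 × 10^8 cell/mL (0.5 McFarland), and 1 µL was added per slant. Slants were incubated at 35 °C. Drug-free blank included; each assay run three times; MIC recorded.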

Series [7] relates to Streptococcus agalactiae. Put plainly: Antibacterial activity against Streptococcus agalactiae ATCC 13813 at < 100 ug/mL by agar dilution method. The class given is functional. The essentials: as §3
The subject of series [8] is Proteus mirabilis. Put plainly: Antibacterial activity against Proteus mirabilis ATCC 25933 at < 100 ug/mL by agar dilution method. In kind it is functional, organism-based. Put shortly:
as §3

The subject of series [9] is Mus musculus. Put plainly: Antinociceptive activity in Swiss mouse assessed as inhibition of acetic acid-induced writhing at 10 mg/kg, ip administered 30 mins before acetic acid challenge measured after 20 mins relative to control. In kind it is functional. The following applies: route intraperitoneal. Put shortly: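 Mice were given 10 mg/kg i.p. in Tween 80/0.9% NaCl (Tween ≤5%) 30 min before i.p. 0.6% acetic acid, at 20–22 °C. Abdominal constrictions plus hind-limb stretching were counted cumulatively over 20 min in individual funnels. Groups of six, randomized and blinded. Inhibition was calculated versus vehicle controls (10 ml/kg i.p.); ANOVA with Dunnett's test.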
Background: Writhing tests count abdominal constrictions after an irritant is injected.

Series [10] concerns Staphylococcus saprophyticus. Description: Antibacterial activity against Staphylococcus saprophyticus ATCC 35552 at < 100 ug/mL by agar dilution method. In kind it is functional, organism-based. Put shortly:
as §3

Series [11] concerns Nannizzia gypsea. Description: Antifungal activity against Microsporum gypseum C115 by agar dilution method. In kind it is functional. The essentials:
as §1

The subject of series [12] is Pseudomonas aeruginosa. Description: Antibacterial activity against Pseudomonas aeruginosa ATCC 27853 at < 100 ug/mL by agar dilution method. In kind it is functional, organism-based. The essentials:
as §3

Series [13] has as its system Staphylococcus aureus. Description: Antibacterial activity against Staphylococcus aureus ATCC 6538P at < 100 ug/mL by agar dilution method. In kind it is functional, organism-based. Put shortly: as §3
Series [14] relates to Salmonella typhimurium. Put plainly: Antibacterial activity against Salmonella Typhimurium ATCC 14028 at < 100 ug/mL by agar dilution method. In kind it is functional, organism-based. The note with it: Salmonella enterica subsp. enterica serovar Typhimurium. Put shortly:
as §3

Series [15] is described as follows: Toxicity in Artemia salina assessed as mortality after 24 hrs. In kind it is organism-based. The following applies: in vivo. The essentials:
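Artemia salina hatched at pH 9.0 (Na2CO3), 25 °C, strong aeration, continuous light (2000 Lux). Phototropic nauplii were collected about 12 h after hatching, and groups of 10 were exposed per well to various compound concentrations for 24 h. Survivors were counted and % deaths calculated.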

Series [16] concerns Microsporum canis. Description: Antifungal activity against Microsporum canis C112 by agar dilution method. In kind it is functional, organism-based. Put shortly: as §1
For series [17], the system named is Pichia kudriavzevii. Put plainly: Antifungal activity against Candida krusei ATCC 6582 by agar dilution method. In kind it is functional, organism-based. The essentials: as §2
Series [18] concerns Aspergillus flavus. Description: Antifungal activity against Aspergillus flavus ATCC 9170 by agar dilution method. The class given is functional, organism-based. Put shortly: as §1
In series [19] the test system is Trichophyton mentagrophytes. Description: Antifungal activity against Trichophyton mentagrophytes ATCC 9972 by agar dilution method. The class given is functional. The essentials:
as §1

The subject of series [20] is Escherichia coli. Put plainly: Antibacterial activity against Escherichia coli ATCC 11775 at < 100 ug/mL by agar dilution method. In kind it is functional, organism-based. The essentials: as §3
Series [21] deals with Bacillus cereus. Description: Antibacterial activity against Bacillus cereus ATCC 14579 at < 100 ug/mL by agar dilution method. In kind it is functional. Put shortly:
as §3

Series [22] concerns Candida albicans. Description: Antifungal activity against Candida albicans ATCC 10231 by agar dilution method. The class given is functional, organism-based. The essentials: as §2
In series [23] the test system is Bacillus subtilis. Put plainly: Antibacterial activity against Bacillus subtilis ATCC 23858 at < 100 ug/mL by agar dilution method. In kind it is functional, organism-based. Put shortly:
as §3

In series [24] the test system is Mus musculus. Put plainly: Antinociceptive activity in Swiss mouse assessed as inhibition of acetic acid-induced abdominal contraction at 0.1 to 100 mg/kg, ip administered 30 mins before acetic acid challenge measured after 20 mins relative to control. The following applies: dose mg/kg 0.1-100; route intraperitoneal. The class given is functional, Abdominal cavity. The essentials: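 Writhing dose-response in mice: compounds at 0.1–10 mg/kg and standard drugs at 10–100 mg/kg, i.p. in Tween 80/saline, 30 min before i.p. 0.6% acetic acid. Constrictions and stretches were counted for 20 min at 20–22 °C, with six to eight animals per group. ID50 (dose halving the response versus control) was given as geometric mean with 95% confidence limits.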

Series [25] has as its system Mus musculus. Put plainly: Antinociceptive activity in Swiss mouse assessed as inhibition of formalin-induced paw licking activity at 10 mg/kg, ip administered 30 mins before formalin challenge measured after 15 to 30 mins. The class given is functional. The note with it: route intraperitoneal. The essentials: (§4)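 Formalin test in mice pretreated i.p. with vehicle or 10 mg/kg test agent 30 min before formalin injection. Animals were acclimatized 5 min in a glass cylinder with an angled mirror. Licking time was recorded for the early phase (0–5 min) and the late phase (15–30 min) after formalin. Values are mean ± S.E.M.; ANOVA with Dunnett's test.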

Series [26] has as its system Mus musculus. Put plainly: Antinociceptive activity in Swiss mouse assessed as inhibition of formalin-induced paw licking activity at 10 mg/kg, ip administered 30 mins before formalin challenge measured after 5 mins. In kind it is functional. The note with it: route intraperitoneal. The essentials: as §4

Regarding `Cc1c(N2C(=O)C(Cl)=C(NCc3ccccc3)C2=O)c(=O)n(-c2ccccc2)n1C`, the MIC in series [1] is 100 µg/mL (≈ 236 µM); in series [3] it was 100 µg/mL (≈ 236 µM); in series [4], > 100 µg/mL; in series [5], 40 µg/mL (≈ 94.6 µM); in [11] it was > 100 µg/mL; in series [19] it was 100 µg/mL (≈ 236 µM). Moreover, the outcome in series [2], in [16], in [17], in [18] and in series [22] was Active. Besides, the outcome in series [6], in [7], in series [8], in series [10], in series [12] and in [13] was inactive. Further, the outcome in [14], in series [20], in series [21] and in series [23] was inactive. In series [9], the inhibition in vivo at 10 mg/kg was 35.4%. For the same molecule, in series [15], the LC50 at 24 h was > 1000 µg/mL.
On to `Cc1c(N2C(=O)C(Cl)=C(Nc3ccccc3)C2=O)c(=O)n(-c2ccccc2)n1C`, for which the MIC was > 100 µg/mL in series [1]; > 100 µg/mL in series [3]; 80 µg/mL (≈ 196 µM) in [4]; > 100 µg/mL in [5]; > 100 µg/mL in series [11]; > 100 µg/mL in series [19]. Further, the outcome in series [2], in series [16], in series [17], in series [18] and in [22] was Active. Besides, the result in series [6], in series [7], in [8], in [10], in series [12] and in series [13] was inactive. The result in [14], in [20], in series [21] and in [23] was inactive. Further, in series [9], the inhibition in vivo at 10 mg/kg was found to be 71.6%. The LC50 at 24 h in series [15] is > 1000 µg/mL.
Consider `Cc1c(N(C)CS(=O)(=O)[O-])c(=O)n(-c2ccccc2)n1C.[Na+]` [DIPYRONE SODIUM], for which, in [24], the “inhibition (INH)” value worked out at 54%. In series [9], the inhibition in vivo at 10 mg/kg stood at 33%.
On to `CCc1ccc(NC2=C(Cl)C(=O)N(c3c(C)n(C)n(-c4ccccc4)c3=O)C2=O)cc1`, for which the MIC in [1] is > 100 µg/mL; in series [3] it was > 100 µg/mL; in series [4] it was > 100 µg/mL; in series [5] it was > 100 µg/mL; in series [11], 100 µg/mL (≈ 229 µM); in [19], > 100 µg/mL. The result in [2], in series [16], in series [17], in [18] and in series [22] was Active. The outcome in series [6], in series [7], in [8], in series [10], in [12] and in series [13] was inactive. For the same molecule, the result in series [14], in series [20], in series [21] and in series [23] was inactive. Moreover, the inhibition in vivo at 10 mg/kg in [9] was 49.5%. Besides, in [15], the LC50 at 24 h is > 1000 µg/mL.
Turning to `CC(=O)N1CCN(c2ccc(OCC3COC(Cn4ccnc4)(c4ccc(Cl)cc4Cl)O3)cc2)CC1` (stereo unspecified) [KETOCONAZOLE], the MIC in series [1] turned out to be 3 µg/mL (≈ 5.65 µM); in [3], 7 µg/mL (≈ 13.2 µM); in series [4], 15 µg/mL (≈ 28.2 µM); in series [5], 5 µg/mL (≈ 9.41 µM); in [11], 6 µg/mL (≈ 11.3 µM); in series [19], 8 µg/mL (≈ 15.1 µM).
`CC(=O)Oc1ccccc1C(=O)O` [ASPIRIN]: the “inhibition (INH)” value in series [24] amounted to 83%. For the same molecule, the results for the inhibition in vivo at 10 mg/kg in series [25], in series [9] and in series [26] were 45%, 35% and 16%, respectively.
Consider `Cc1c(N2C(=O)C(Cl)=C(Nc3ccc(Cl)c(Cl)c3)C2=O)c(=O)n(-c2ccccc2)n1C`, for which the MIC is > 100 µg/mL in series [1]; > 100 µg/mL in [3]; 80 µg/mL (≈ 167 µM) in series [4]; > 100 µg/mL in [5]; 100 µg/mL (≈ 209 µM) in series [11]; > 100 µg/mL in [19]. Moreover, the result in series [2], in series [16], in series [17], in series [18] and in series [22] was Active. Also, the result in [6], in [7], in series [8], in series [10], in [12] and in series [13] was inactive. For the same molecule, the outcome in [14], in series [20], in [21] and in [23] was inactive. For the same molecule, the inhibition in vivo at 10 mg/kg in [9] is 75%. Moreover, in series [15], the LC50 at 24 h was > 1000 µg/mL.
For the molecule `Cc1c(N2C(=O)C(Cl)=C(N3CCN(c4ccccn4)CC3)C2=O)c(=O)n(-c2ccccc2)n1C`, the result in series [6], in series [7], in series [8], in [10], in series [12] and in series [13] was inactive. Further, the result in [14], in series [20], in [21] and in series [23] was inactive. Besides, the inhibition in vivo at 10 mg/kg in [9] was determined as 77.7%. Besides, in [15], the median lethal concentration (LC50) at 24 h is > 1000 µg/mL.

For the origin of these results see ChEMBL document CHEMBL1275265, “Synthesis and biological evaluation of N-antipyrine-4-substituted amino-3-chloromaleimide derivatives” (Eur J Med Chem, 2010).
